Laboratory results reported in ChEMBL document CHEMBL4837237, “Broomeanamides: Cyclic Octapeptides from an Isolate of the Fungicolous Ascomycete Sphaerostilbella broomeana from India” (J Nat Prod, 2021).
Converted amounts (≈) assume the structure as drawn. The source made the active and inactive calls. The rule behind the calls is not given here. Square brackets hold non-standard residues; d marks the D form. Peptide text beside a SMILES is read from it. ξ: configuration not given here. NMeF = CN[C@@H](Cc1ccccc1)C(=O)O; Ile(3ξ) = CCC(C)[C@H](N)C(=O)O; NMeL = CN[C@@H](CC(C)C)C(=O)O; NMeV = CN[C@H](C(=O)O)C(C)C

Assays:
[1] = test system: Staphylococcus aureus; assay: Antibacterial activity against Staphylococcus aureus ATCC 29213 assessed as bacterial growth inhibition at 50 ug/disk measured after 24 to 72 hrs by disk diffusion assay; assay type: functional, organism-based; conditions: time 24-72 hrs
Procedure, shortened: (§1)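 Agar disk diffusion. Inoculum suspension (1–3 mL) mixed into 100 mL autoclaved medium cooled to 45 °C: yeast malt agar for the yeast, tryptic soy agar for the bacterium. Poured as 5 mL plates. 6.25 mm paper disks loaded with 50 μg sample, solvent evaporated. Incubated at room temperature 24–72 h. Amphotericin or gentamicin at 25 μg/disk as positive controls.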

[2] = test system: Candida albicans; assay: Antifungal activity against Candida albicans ATCC10231 assessed as fungal growth inhibition at 50 ug/disk measured after 24 to 72 hrs by disk diffusion assay; assay type: functional, organism-based; conditions: time 24-72 hrs; procedure, shortened: as §1
[3] = test system: Staphylococcus aureus; assay: Antibacterial activity against Staphylococcus aureus ATCC 43300 assessed as bacterial growth inhibition incubated for 24 hrs by alamarBlue dye based assay; assay type: functional
Procedure, shortened: (§2)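 Broth MIC, modified CLSI method. Overnight cultures diluted to OD600 0.8 in PBS, then 1000-fold in MOPS-buffered RPMI-1640. Exposed to serial dilutions from 0.25 to 128 μM. Growth read by adding 10% alamarBlue. S. aureus ATCC 43300: 24 h at 37 °C. C. albicans ATCC 10231: 48 h at 23 °C. C. neoformans H99: 48 h at 23 and at 37 °C. Controls: chlortetracycline + streptomycin (bacterium), amphotericin B (fungi).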

[4] = test system: Candida albicans; assay: Antifungal activity against Candida albicans ATCC 10231 assessed as fungal growth inhibition incubated for 48 hrs by alamarBlue dye based assay; assay type: functional; procedure, shortened: as §2
[5] = test system: Cryptococcus neoformans; assay: Antifungal activity against Cryptococcus neoformans H99 assessed as fungal growth inhibition incubated for 48 hrs at 23 degC by alamarBlue dye based assay; assay type: functional; procedure, shortened: as §2
[6] = test system: Cryptococcus neoformans; assay: Antifungal activity against Cryptococcus neoformans H99 assessed as fungal growth inhibition incubated for 48 hrs at 37 degC by alamarBlue dye based assay; assay type: functional; procedure, shortened: as §2

SMILES | Activity [1] | Activity [2] | MIC [3] | MIC [4] | MIC [5] | MIC [6]
CN1C(=O)C2CCCN2C(=O)/C1=C/c1ccccc1 (configuration not stated) | inactive | inactive |  |  |  | 
O=C1/C(=C/c2ccccc2)NC(=O)C2(O)CCCN12 (configuration not stated) | inactive | inactive |  |  |  | 
O=C1N/C(=C\c2ccccc2)C(=O)N2CCCC12 (configuration not stated) | inactive | inactive |  |  |  | 
O=C1N[C@@H](Cc2ccccc2)C(=O)N2CCC[C@@H]12 | inactive | inactive |  |  |  | 
CC(C)C[C@H]1C(=O)N[C@@H](C(C)C)C(=O)N2CCC[C@H]2C(=O)N(C)[C@@H](Cc2ccccc2)C(=O)N[C@@H](C)C(=O)N(C)[C@@H](C(C)C)C(=O)N(C)[C@@H](CC(C)C)C(=O)N[C@@H](C(C)C)C(=O)N1C (cyclo(A[NMeV][NMeL]V[NMeL]VP[NMeF])) | Active |  |  |  |  | 
CCC(C)[C@@H]1NC(=O)[C@H](CC(C)C)N(C)C(=O)[C@H](C(C)C)N(C)C(=O)[C@H](C)NC(=O)[C@H](Cc2ccccc2)N(C)C(=O)[C@@H]2CCCN2C(=O)[C@H](C(C)C)NC(=O)[C@H](CC(C)C)N(C)C1=O (some centres not stated) (cyclo(A[NMeV][NMeL][Ile(3ξ)][NMeL]VP[NMeF])) | Active | Active | 128 µg/mL (≈ 141 µM) | 64 µg/mL (≈ 70.4 µM) | 128 µg/mL (≈ 141 µM) | 8 µg/mL (≈ 8.8 µM)
C[C@@H]1[C@H](O)[C@@H](C)/C=C/C=C/C=C/C=C/C=C/C=C/C=C/[C@H](O[C@@H]2O[C@H](C)[C@@H](O)[C@H](N)[C@@H]2O)C[C@@H]2O[C@](O)(C[C@@H](O)C[C@@H](O)[C@H](O)CC[C@@H](O)C[C@@H](O)CC(=O)O[C@H]1C)C[C@H](O)[C@H]2C(=O)O [AMPHOTERICIN B] |  |  |  |  | 0.85 µg/mL (≈ 0.92 µM) | 0.85 µg/mL (≈ 0.92 µM)
